In data set [1] the test system is intracranial BT12 glioblastoma xenografts. Briefly: PET imaging of mice with intracranial BT12 glioblastoma xenografts. It is filed as in vivo, mouse. The settings on record: for SUV in healthy brain: i.v. The method, boiled down:
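Mice were imaged 21 days after intracranial BT12 inoculation, under 1–2% isoflurane on a heating pad. Non-contrast HRCT came first, then the tracer (4.70 ± 0.44 MBq, 0.10 ± 0.06 µg) i.v. via tail-vein cannula and 60-min dynamic list-mode PET. For blocking, the MCT1 inhibitor (1.1 mg/kg) was given i.v. 15 min before tracer. SUV was corrected for injected dose, body weight and tail/cannula residue; TBR was also derived. Data are mean ± SD, unpaired t-test.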

Data set [2] is described as follows: Ex vivo biodistribution in mice with glioblastoma. More on the design: species or system mouse. The settings on record: no blocking, 60 min postinjection, gamma counting, mean, n=7 ([18F]FNA-N-CooP), n=4 ([18F]FNA).
The nature of data set [3]: In vivo stability analysis. More on the design: species or system mouse. The note with it: mice with BT12 glioblastoma, i.v. In outline: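 After 60-min dynamic PET following tail-vein i.v. injection of the 18F-labelled peptide tracer, heparinized blood was centrifuged (2,100 × g, 5 min). Plasma was deproteinized with an equal volume of acetonitrile (14,000 × g, 3 min, RT), and fractions were gamma-counted. Protein-free plasma and acetonitrile-extracted brain homogenate were run on radio-HPLC (C18, 0.1% TFA water/acetonitrile, 12–80% B gradient). Peaks were assigned by reference retention times and co-injection.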

Data set [4] relates to monocarboxylate transporter 1 (MCT1). The settings on record: AZD3965 1.1 mg/kg; same mouse model; ref Dillemuth et al. [2025]; cited from earlier work.
The conditions of data set [5]: ref Dillemuth et al. [2025]; cited from earlier work.
[6] abbreviates: PET, glioblastoma mice, no blocking, mean ± SD, n = 4.
Setting [7] is: PET, no blocking, single mouse (one of two).

Like-named read-outs stand apart in the source and are kept apart here.

This is an account of results in publication PMC12238435 (EJNMMI Radiopharmacy and Chemistry, 2025).

Turning to FNA-CGLSGLGVA-NH2 [[^18F]FNA-N-CooP], in data set [1] (AZD3965 1.1 mg/kg i.v. 15 min before tracer, single mouse (one of two)), the “SUV in tumor, blocking with AZD3965” value is recorded as 0.17. The “SUV in healthy brain” value in data set [1] (setting [6]) is reported as 0.11 ± 0.02. For the same molecule, in data set [2], the “%ID/g Kidney” value turned out to be 8.88 ± 6.16 %ID/g and the “%ID/g Urine” value was 772.29 ± 373.58 %ID/g. In addition, the in vivo stability entry in data set [3] was “not stable in vivo”.
As for `Cc1[nH]nc(C(F)(F)F)c1Cc1sc2c(c1C(=O)N1C[C@](C)(O)CO1)c(=O)n(C)c(=O)n2C(C)C` [AZD3965], the “reduction of glioblastoma uptake of [^18F]FNA” value in data set [4] is 76%.
As for FB-CGLSGLGVA-NH2 [[^18F]FB-N-CooP], in data set [1] (setting [7]), the TBR was found to be 1.28 and the “tumor SUV” value came to 0.16.
Take `O=C(O)c1ccc([18F])nc1` [[^18F]FNA, 6-[^18F]fluoronicotinic acid, reference compound]: in data set [1] (setting [6]), the “tumor-to-brain ratio (TBR)” value is reported as 1.51 ± 0.08 and the “SUV in healthy brain” value amounted to 0.59 ± 0.05. Further, in data set [5], the in vivo stability entry is listed as “stable in vivo”.
